Data published in ChEMBL document CHEMBL4118188, “A small diversity library of α-methyl amide analogs of sulindac for probing anticancer structure-activity relationships” (Bioorg Med Chem Lett, 2018).

Columns and labels:
[1] = Growth inhibition of human NALM16 cells measured after 72 hrs by Celltiter-Glo reagent based assay; type: functional
[2] = test system: MDA-MB-231; experiment: Growth inhibition of human MDA-MB-231 cells measured after 96 hrs by Celltiter-Glo reagent based assay; type: functional; conditions: MDA-MB-231, 96 h
[3] = test system: 697; experiment: Growth inhibition of human 697 cells after 72 hrs by CellTiter-Glo reagent based assay; type: functional, cell-based
Method in brief: (§1)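 Cell line sources: Raji is a Burkitt's lymphoma line (FAB L3); Jurkat E6-1 is an acute T-cell leukemia line; REH is a patient-derived precursor B-cell ALL line expressing only wild-type MLL and wild-type AF4; 697 was established from bone marrow of children with relapsed ALL; CPC300 derives from a mouse model of choroid plexus carcinoma.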

[4] = test system: Raji; experiment: Growth inhibition of human Raji cells measured after 72 hrs by Celltiter-Glo reagent based assay; type: functional, cell-based; method in brief: as §1
[5] = test system: PC-3; experiment: Growth inhibition of human PC3 cells measured after 72 hrs by Celltiter-Glo reagent based assay; type: functional; conditions: PC-3, 72 h
[6] = test system: BJ; experiment: Growth inhibition of human BJ cells after 72 hrs by CellTiter-Glo reagent based assay; type: cell-based
[7] = test system: HT-29; experiment: Growth inhibition of human HT-29 cells measured after 72 hrs by Celltiter-Glo reagent based assay; type: functional; conditions: HT-29, 72 h
[8] = Growth inhibition of mouse CPC300 cells measured after 72 hrs by Celltiter-Glo reagent based assay; type: functional; method in brief: as §1
[9] = test system: REH; experiment: Growth inhibition of human REH cells measured after 72 hrs by CellTiter-Glo reagent based assay; type: functional, cell-based; method in brief: as §1
[10] = test system: Jurkat E6.1; experiment: Growth inhibition of human Jurkat E6-1 cells measured after 72 hrs by Celltiter-Glo reagent based assay; type: functional, cell-based; method in brief: as §1
[11] = Homo sapiens, NALM16, 72 h, read-out: EC50
[12] = Homo sapiens, REH, 72 h, read-out: EC50
[13] = Homo sapiens, Raji, 72 h, read-out: EC50
[14] = Homo sapiens, 697, 72 h, read-out: EC50
[15] = Homo sapiens, Jurkat E6.1, 72 h, read-out: EC50

SMILES	EC50 ([4]; raji)	EC50 ([10]; jurkat e6.1)	EC50 [4, 13]	EC50 [10, 15]	EC50 [1, 11]	CC50 [2]	EC50 [3]; 697	CC50 [5]	EC50 [6]	CC50 [7]	EC50 [8]	EC50 ([9]; reh)	EC50 [1]	EC50 [9, 12]	EC50 [3, 14]
CSc1ccc(/C=C2/C(C)=C(C(C)C(=O)N(CCCNC(C)C)C(C)C)c3cc(F)ccc32)cc1 (stereo not given)	Not Active	Not Active			1.5 µM	2.91 µM	Not Active	3.18 µM	> 7.57 µM	1260 nM	Not Active	Not Active			
CCN(CCN(C)C)C(=O)C(C)C1=C(C)/C(=C/c2ccc(SC)cc2)c2ccc(F)cc21 (stereo not given)		Not Active	< 0.00038 µM			3.18 µM	Not Active	3.54 µM	> 7.57 µM	1130 nM	Not Active		Not Active	10 µM	
CSc1ccc(/C=C2/C(C)=C(C(C)C(=O)N(C)CCCN(C)C)c3cc(F)ccc32)cc1 (stereo not given)	Not Active	Not Active				4.11 µM	Not Active	5.5 µM	> 7.57 µM	2120 nM	Not Active		Not Active	38 µM	
CSc1ccc(/C=C2/C(C)=C(C(C)C(=O)NCCN3CCNCC3)c3cc(F)ccc32)cc1 (stereo not given)		Not Active	45 µM			5.32 µM	Not Active	5.91 µM	> 7.57 µM	2220 nM	Not Active		Not Active	26 µM	
CSc1ccc(/C=C2/C(C)=C(C(C)C(=O)N(CCNC(C)C)C(C)C)c3cc(F)ccc32)cc1 (stereo not given)	Not Active	Not Active				3.83 µM	Not Active	3.91 µM	> 7.57 µM	1500 nM	Not Active	Not Active	Not Active		
CSc1ccc(/C=C2/C(C)=C(C(C)C(=O)N3CCN(c4ccncc4)CC3)c3cc(F)ccc32)cc1 (stereo not given)	Not Active	Not Active				3.95 µM		4.68 µM	> 7.57 µM	2200 nM	Not Active	Not Active	Not Active		76 µM
CSc1ccc(/C=C2/C(C)=C(C(C)C(=O)N3CCN(CCN(C)C)CC3)c3cc(F)ccc32)cc1 (stereo not given)	Not Active	Not Active			2.1 µM	3.77 µM	Not Active	5.98 µM	> 7.57 µM	2020 nM	Not Active	Not Active			

Further lines, with some results ahead:

EC50 ([4]; raji)	EC50 ([10]; jurkat e6.1)	EC50 [4, 13]	EC50 [10, 15]	SMILES	EC50 [1, 11]	CC50 [2]	EC50 [3]; 697	CC50 [5]	EC50 [6]	CC50 [7]	EC50 [8]	EC50 ([9]; reh)	EC50 [1]	EC50 [9, 12]	EC50 [3, 14]
Not Active	Not Active			CCN(CC)CCNC(=O)C(C)C1=C(C)/C(=C/c2ccc(SC)cc2)c2ccc(F)cc21 (stereo not given)		5.38 µM	Not Active	6.21 µM	> 7.57 µM	2030 nM	Not Active		Not Active	14 µM	
Not Active	Not Active			CSc1ccc(/C=C2/C(C)=C(C(C)C(=O)NCCN(C)C)c3cc(F)ccc32)cc1 (stereo not given)	76 µM	3.88 µM	Not Active	5.07 µM	> 7.57 µM	1800 nM	Not Active	Not Active			
Not Active			76 µM	CSc1ccc(/C=C2/C(C)=C(C(C)C(=O)NCCN3CCCC3)c3cc(F)ccc32)cc1 (stereo not given)		5 µM		5.68 µM	> 7.57 µM	2030 nM	Not Active		Not Active	76 µM	76 µM
		13 µM	7.7 µM	COc1cc(/C=C2/C(C)=C(C(C)C(=O)NCc3ccccc3)c3cc(F)ccc32)cc(OC)c1OC (stereo not given)	8 µM	3.81 µM		4.92 µM	> 7.57 µM	2770 nM	Not Active			7 µM	6.1 µM
Not Active	Not Active			CCN(CC)CCCNC(=O)C(C)C1=C(C)/C(=C/c2ccc(SC)cc2)c2ccc(F)cc21 (stereo not given)		4.23 µM	Not Active	6.13 µM	> 7.57 µM	2170 nM	Not Active	Not Active	Not Active		
